Reference: paper PMC5976253 (Journal of medicinal chemistry, 2018)
Entries after “also recorded” stand apart in the source; their conditions may differ.

Legend:
rat UT-B = target: T1, rat UT-B (Rattus norvegicus, UniProt P97689); assay: UT-B inhibition, erythrocyte lysis assay; format: cell-based
T1 sequence (P97689 1-384): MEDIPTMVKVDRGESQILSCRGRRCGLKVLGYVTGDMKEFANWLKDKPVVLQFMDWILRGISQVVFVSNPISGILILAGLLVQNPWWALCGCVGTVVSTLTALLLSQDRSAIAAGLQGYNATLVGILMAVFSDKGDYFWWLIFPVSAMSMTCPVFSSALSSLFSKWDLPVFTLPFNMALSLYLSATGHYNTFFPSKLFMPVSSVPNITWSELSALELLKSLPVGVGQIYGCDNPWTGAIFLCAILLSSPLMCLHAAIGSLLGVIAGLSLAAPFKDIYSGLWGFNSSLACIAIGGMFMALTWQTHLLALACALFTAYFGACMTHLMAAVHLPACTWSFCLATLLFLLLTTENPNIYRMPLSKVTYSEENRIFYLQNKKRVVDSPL
How it was run: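 Rat whole blood was diluted to ~1.5% hematocrit in PBS with 1.25 M acetamide and 5 mM glucose, then incubated 15 min with test compound. Suspension was added rapidly to wells and mixed vigorously, and lysis was read as absorbance at 710 nm. Controls were isosmolar buffer (nonlysed) and 0.7 mM phloretin (lysed), with % lysis normalized between them; mean ± SEM, n = 3.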

rat UT-A1 = target: T2, rat UT-A1 (Rattus norvegicus, UniProt Q62668); format: cell-based
T2 sequence (Q62668 1-929): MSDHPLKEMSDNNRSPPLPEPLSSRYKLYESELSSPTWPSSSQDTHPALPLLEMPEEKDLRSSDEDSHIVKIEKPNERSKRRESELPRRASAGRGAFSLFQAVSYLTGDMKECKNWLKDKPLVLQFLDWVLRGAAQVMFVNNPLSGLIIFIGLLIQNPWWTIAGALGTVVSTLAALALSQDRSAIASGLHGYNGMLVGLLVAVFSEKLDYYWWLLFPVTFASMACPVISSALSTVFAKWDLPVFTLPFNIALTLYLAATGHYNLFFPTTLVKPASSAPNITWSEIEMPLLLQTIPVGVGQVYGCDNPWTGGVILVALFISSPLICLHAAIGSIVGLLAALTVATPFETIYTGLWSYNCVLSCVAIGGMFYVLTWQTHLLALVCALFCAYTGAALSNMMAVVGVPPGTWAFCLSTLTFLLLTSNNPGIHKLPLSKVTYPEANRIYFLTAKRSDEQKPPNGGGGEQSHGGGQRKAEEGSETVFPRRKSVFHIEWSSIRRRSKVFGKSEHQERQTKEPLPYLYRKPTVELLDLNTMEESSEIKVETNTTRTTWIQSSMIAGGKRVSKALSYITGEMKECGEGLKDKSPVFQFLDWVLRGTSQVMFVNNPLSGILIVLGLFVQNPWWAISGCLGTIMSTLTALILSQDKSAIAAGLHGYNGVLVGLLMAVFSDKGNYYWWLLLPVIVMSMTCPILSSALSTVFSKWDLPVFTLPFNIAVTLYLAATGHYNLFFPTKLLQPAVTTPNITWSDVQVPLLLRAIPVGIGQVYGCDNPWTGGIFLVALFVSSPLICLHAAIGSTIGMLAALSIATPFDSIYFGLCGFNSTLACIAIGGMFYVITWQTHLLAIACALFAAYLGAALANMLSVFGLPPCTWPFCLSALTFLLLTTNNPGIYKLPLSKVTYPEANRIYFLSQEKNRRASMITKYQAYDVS
How it was run: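 MDCK cells co-expressing rat UT-A1, AQP1 and YFP were used, selecting a clone with bright YFP and relatively low AQP1. Urea transport was read by plate-reader fluorescence, referenced to DMSO (0%) and phloretin (100%). Concentration–inhibition data are mean ± SEM, n = 3. For reversibility, cells were preincubated with 0.5 µM compound and PBS-washed before assay. For kinetics, 0.5 µM was added at varied times before assay. Urea gradients were 200, 400 and 800 mM.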

Rat pharmacokinetics = format: in vivo; conditions: 4 mg/kg intravenous
How it was run: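 Tail-vein blood was taken at 15, 30, 60, 120 and 180 min, serum separated, and urine collected in metabolic cages for 3 h; samples were stored at −20 °C. LC/MS (ESI positive) quantified compound against standards spiked into control rat urine and plasma.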

rats = assay: Diuretic studies in rats; format: in vivo; conditions: rat, 4 mg/kg intravenous, compared with pretreatment
How it was run: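 Male Wistar rats (250–300 g), acclimated individually in metabolic cages for 3 days (6 h/day), with food and water ad libitum. Spontaneously voided urine was collected for 3 h. Test compound or vehicle was then given IV via catheter at 4 mg/kg in saline with 20% dimethylacetamide and 1.28 mg/mL NaOH, and urine was collected for a further 3 h. Read-outs were volume and freezing-point osmolality; mean ± SEM, n = 4; paired t-test versus −3 to 0 h.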

UT-B inhibition (in words) (rat UT-B) | UT-A1 inhibition (in words) (rat UT-A1) | Structure (SMILES) | further results
modest activity | – | COc1ccc(Cl)cc1S(=O)(=O)Nc1ccc(Oc2nc3ccccc3n3cnnc23)cc1 [8aa, N-(4-([1,2,4]Triazolo[4,3-a]quinoxalin-4-yloxy)-phenyl)-5-chloro-2-methoxybenzenesulfonamide] | –
– | inactive | COc1ccc(Cl)c(S(=O)(=O)Nc2ccc(Oc3nc4ccccc4n4cnnc34)cc2)c1 [8ag] | –
– | inactive | COc1ccc(Cl)c(S(=O)(=O)Nc2ccc(Nc3nc4ccccc4n4cnnc34)cc2)c1 [8am] | –
– | inactive | COc1ccc(Cl)cc1S(=O)(=O)Nc1ccc(Oc2nc3ccccc3n3c(C)nnc23)cc1 [8an] | –
– | – | CCCc1nnc2c(Oc3ccc(NS(=O)(=O)c4cc(Cl)ccc4OC)cc3)nc3ccccc3n12 [8ay] | Reversibility of UT-A1 inhibition (rat UT-A1; 0.5 µM for 15 min followed by washing): fully reversed; half-time for UT-A1 inhibition (rat UT-A1; after addition of 0.5 µM compound): ~ 2 min; IC50 for UT-A1 at different urea concentration gradients (inhibition mechanism) (rat UT-A1; urea 200, 400 and 800 mM): similar
– | inactive | COc1ccc(Cl)cc1S(=O)(=O)Nc1ccc(Oc2nc3cc(Cl)c(Cl)cc3n3cnnc23)cc1 [8bi] | –
– | – | CCCc1nnc2c(Oc3ccc(NS(=O)(=O)c4cc(Cl)ccc4OC)cc3)nc3cc(F)c(F)cc3n12 [8bl] | serum concentration (Rat pharmacokinetics; for 3 h): greater than 2 µM; urine concentration (Rat pharmacokinetics; urine collected for 3 h): 6 to 8 µM; 3 h urine volume (rats): marked diuresis; also recorded: significantly increased; urine osmolality (rats): reduced urinary osmolality
little UT-B inhibition | – | CC(=O)Nc1ccc(-c2noc(C3CCCN(C(=O)c4ccccc4F)C3)n2)cc1 (stereo not shown) [compound 1] | –
little UT-B inhibition | – | COc1ccc(-c2cccc(-c3ccn(Cc4csc(C)n4)n3)c2)nn1 [compound 2] | –
little UT-B inhibition | – | O=C(Nc1ccon1)c1cc(-c2ccccc2)nc2ccccc12 [compound 3] | –
– | low potency | COC(=O)c1sc2nc3c(cc2c1N)CN(Cc1ccccc1)CC3 [compound 4] | –
